# Source: ChEMBL document CHEMBL4138242, “Synthesis and antibacterial evaluation of novel cationic chalcone derivatives possessing broad spectrum antibacterial activity” (Eur J Med Chem, 2018)
# Active and inactive are the calls of the source. The calls are words filed in the database; no cut-off is given here.
# Tests used:
# Escherichia coli [1] = assay: Antibacterial activity against drug-resistant NDM1 producing Escherichia coli clinical isolate EC-14-54 after 16 to 20 hrs by broth microdilution method; format: functional
# Summary of the method: (§1)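 CLSI broth microdilution in Mueller-Hinton broth. A 4-6 h culture was diluted to about 10⁶ CFU/mL and mixed 1:1 with compound dilutions prepared at 256 to 0.5 µg/mL from aqueous stocks. Plates were incubated at 37 °C for 16-20 h and read visually for MIC. Each concentration was run in duplicate, and the experiment was repeated at least twice. Vancomycin and meropenem were comparators.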
# Staphylococcus aureus [2] = assay: Antibacterial activity against methicillin-resistant Staphylococcus aureus clinical isolate 20131012632sau after 16 to 20 hrs by broth microdilution method; format: functional; summary of the method: as §1
# Escherichia coli [3] = assay: Antibacterial activity against drug-resistant NDM1 producing Escherichia coli clinical isolate CF-13-61 after 16 to 20 hrs by broth microdilution method; format: functional; summary of the method: as §1
# Escherichia coli [4] = assay: Induction of inner membrane permeabilization in Escherichia coli ATCC 25922 at 10 to 20 ug/ml measured every 2 mins for 12 mins by propidium iodide staining-based fluorescence assay; format: functional, organism-based
# Summary of the method: (§2)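 Mid-log cells (~10⁸ CFU/mL) were suspended in PBS (S. aureus) or HEPES/glucose/KCl (E. coli). They were preincubated with propidium iodide for 30 min (S. aureus) or 40 min (E. coli), and baseline fluorescence was read for 8 min. Compound was added to 20 µg/mL final, and fluorescence (ex 535/em 617 nm) was read every 2 min for 12 min.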
# Klebsiella pneumoniae [5] = assay: Antibacterial activity against drug-resistant carbapenemase producing Klebsiella pneumoniae clinical isolate KP-14-45 after 16 to 20 hrs by broth microdilution method; format: functional; summary of the method: as §1
# Escherichia coli [6] = assay: Antibacterial activity against drug-resistant NDM1 producing Escherichia coli clinical isolate Ecl-14-59 after 16 to 20 hrs by broth microdilution method; format: functional; summary of the method: as §1
# Klebsiella pneumoniae [7] = assay: Antibacterial activity against drug-resistant carbapenemase producing Klebsiella pneumoniae clinical isolate EC-13-23 after 16 to 20 hrs by broth microdilution method; format: functional; summary of the method: as §1
# Staphylococcus aureus [8] = assay: Induction of cytoplasmic membrane depolarization in Staphylococcus aureus ATCC 29213 at 10 to 20 ug/ml measured every 2 mins for 12 mins by DiSC35 dye-based fluorescence assay; format: functional, organism-based
# Summary of the method: (§3)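 Mid-log cells (~10⁸ CFU/mL) were suspended in PBS (S. aureus) or HEPES/glucose/KCl with EDTA (E. coli). They were preloaded with DiSC3(5) for 30 min (S. aureus) or 40 min (E. coli), and baseline fluorescence was read for 8 min. Compound was added to 20 µg/mL final, and fluorescence (ex 622/em 670 nm) was read every 2 min for 12 min. Water served as control.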
# Klebsiella pneumoniae [9] = assay: Antibacterial activity against drug-resistant carbapenemase producing Klebsiella pneumoniae clinical isolate KP-13-55 after 16 to 20 hrs by broth microdilution method; format: functional; summary of the method: as §1
# Escherichia coli [10] = assay: Antibacterial activity against drug-resistant NDM1 producing Escherichia coli clinical isolate 1460 after 16 to 20 hrs by broth microdilution method; format: functional; summary of the method: as §1
# Klebsiella pneumoniae [11] = assay: Antibacterial activity against drug-resistant carbapenemase producing Klebsiella pneumoniae clinical isolate KP-13-54 after 16 to 20 hrs by broth microdilution method; format: functional; summary of the method: as §1
# Klebsiella pneumoniae [12] = assay: Antibacterial activity against drug-resistant carbapenemase producing Klebsiella pneumoniae clinical isolate KP-14-4 after 16 to 20 hrs by broth microdilution method; format: functional; summary of the method: as §1
# Staphylococcus aureus [13] = assay: Antibacterial activity against methicillin-resistant Staphylococcus aureus clinical isolate 20130911034sau after 16 to 20 hrs by broth microdilution method; format: functional; summary of the method: as §1
# Escherichia coli [14] = assay: Antibacterial activity against drug-resistant NDM1 producing Escherichia coli clinical isolate SM-15-84 after 16 to 20 hrs by broth microdilution method; format: functional; summary of the method: as §1
# Escherichia coli [15] = assay: Antibacterial activity against Escherichia coli ATCC 25922 after 16 to 20 hrs by broth microdilution method; format: functional
# Summary of the method: (§4)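 Broth microdilution per CLSI. Bacteria grown 4-6 h (about 10⁸ CFU/mL), then diluted to about 10⁶ CFU/mL. Medium: Mueller-Hinton broth, except Luria-Bertani broth for E. coli. Compounds in sterile water, twofold series 256-0.5 µg/mL, mixed 1:1 with inoculum, 37 °C for 16-20 h. MIC is the lowest concentration without visible growth. Duplicate wells; experiment repeated at least twice.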
# Enterococcus faecalis = assay: Antibacterial activity against Enterococcus faecalis ATCC 29212 after 16 to 20 hrs by broth microdilution method; format: functional; summary of the method: as §4
# Escherichia coli [16] = assay: Antibacterial activity against drug-resistant NDM1 producing Escherichia coli clinical isolate EA-14-61 after 16 to 20 hrs by broth microdilution method; format: functional; summary of the method: as §1
# Klebsiella pneumoniae [17] = assay: Antibacterial activity against drug-resistant carbapenemase producing Klebsiella pneumoniae clinical isolate KP-14-5 after 16 to 20 hrs by broth microdilution method; format: functional; summary of the method: as §1
# Escherichia coli [18] = assay: Antibacterial activity against drug-resistant NDM1 producing Escherichia coli clinical isolate KP-13-58 after 16 to 20 hrs by broth microdilution method; format: functional; summary of the method: as §1
# Staphylococcus aureus [19] = assay: Antibacterial activity against methicillin-resistant Staphylococcus aureus clinical isolate 1208143 after 16 to 20 hrs by broth microdilution method; format: functional; summary of the method: as §1
# Escherichia coli [20] = assay: Antibacterial activity against drug-resistant NDM1 producing Escherichia coli clinical isolate Ecl-14-58 after 16 to 20 hrs by broth microdilution method; format: functional; summary of the method: as §1
# Staphylococcus aureus [21] = assay: Antibacterial activity against methicillin-resistant Staphylococcus aureus clinical isolate 0906202 after 16 to 20 hrs by broth microdilution method; format: functional; summary of the method: as §1
# Klebsiella pneumoniae [22] = assay: Antibacterial activity against drug-resistant carbapenemase producing Klebsiella pneumoniae clinical isolate KP-14-18 after 16 to 20 hrs by broth microdilution method; format: functional; summary of the method: as §1
# Klebsiella pneumoniae [23] = assay: Antibacterial activity against drug-resistant carbapenemase producing Klebsiella pneumoniae clinical isolate KP-14-1 after 16 to 20 hrs by broth microdilution method; format: functional; summary of the method: as §1
# Escherichia coli [24] = assay: Induction of cytoplasmic membrane depolarization in Escherichia coli ATCC 25922 at 10 to 20 ug/ml measured every 2 mins for 12 mins by DiSC35 dye-based fluorescence assay; format: functional, organism-based; summary of the method: as §3
# Escherichia coli [25] = assay: Antibacterial activity against drug-resistant NDM1 producing Escherichia coli clinical isolate Ecl-13-62 after 16 to 20 hrs by broth microdilution method; format: functional; summary of the method: as §1
# Staphylococcus aureus [26] = assay: Induction of inner membrane permeabilization in Staphylococcus aureus ATCC 29213 at 10 to 20 ug/ml measured every 2 mins for 12 mins by propidium iodide staining-based fluorescence assay; format: functional, organism-based; summary of the method: as §2
# Klebsiella pneumoniae [27] = assay: Antibacterial activity against drug-resistant carbapenemase producing Klebsiella pneumoniae clinical isolate KP-14-2 after 16 to 20 hrs by broth microdilution method; format: functional; summary of the method: as §1
# Staphylococcus aureus [28] = assay: Antibacterial activity against Staphylococcus aureus ATCC 29213 after 16 to 20 hrs by broth microdilution method; format: functional; summary of the method: as §4
# Klebsiella pneumoniae [29] = assay: Antibacterial activity against drug-resistant carbapenemase producing Klebsiella pneumoniae clinical isolate KP-13-45 after 16 to 20 hrs by broth microdilution method; format: functional; summary of the method: as §1
# Salmonella enterica = assay: Antibacterial activity against Salmonella enterica ATCC 13076 after 16 to 20 hrs by broth microdilution method; format: functional; summary of the method: as §4
# Escherichia coli [30] = assay: Antibacterial activity against drug-resistant NDM1 producing Escherichia coli clinical isolate Ecl-14-56 after 16 to 20 hrs by broth microdilution method; format: functional; summary of the method: as §1
# Staphylococcus aureus [31] = assay: Antibacterial activity against methicillin-resistant Staphylococcus aureus clinical isolate 1105183 cono7 after 16 to 20 hrs by broth microdilution method; format: functional; summary of the method: as §1
# Escherichia coli [32] = assay: Antibacterial activity against drug-resistant NDM1 producing Escherichia coli clinical isolate CF-15-61 after 16 to 20 hrs by broth microdilution method; format: functional; summary of the method: as §1
# Staphylococcus aureus [33] = assay: Antibacterial activity against methicillin-resistant Staphylococcus aureus clinical isolate 1104060 after 16 to 20 hrs by broth microdilution method; format: functional; summary of the method: as §1
# Escherichia coli [34] = assay: Antibacterial activity against drug-resistant NDM1 producing Escherichia coli clinical isolate EC-13-49 after 16 to 20 hrs by broth microdilution method; format: functional; summary of the method: as §1
# Staphylococcus aureus [35] = assay: Antibacterial activity against methicillin-resistant Staphylococcus aureus clinical isolate 1207007 after 16 to 20 hrs by broth microdilution method; format: functional; summary of the method: as §1
# Staphylococcus aureus [36] = assay: Antibacterial activity against methicillin-resistant Staphylococcus aureus clinical isolate 1-may after 16 to 20 hrs by broth microdilution method; format: functional; summary of the method: as §1
# [37] = Hemolytic activity in sheep RBC after 1 hr; format: ADME, cell-based, Ovis aries, Erythrocyte; conditions: sheep red blood cells (erythrocytes)
# Summary of the method: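 Sheep red blood cells (150 µL suspension) mixed with 50 µL of compound dilutions (5120-10 µg/mL), 1 h at 37 °C, then centrifuged. Supernatant read at 540 nm. Percent hemolysis calculated relative to RBC-only control (0%) and 0.1% Triton X-100 (100%).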
# Klebsiella pneumoniae [38] = assay: Antibacterial activity against drug-resistant carbapenemase producing Klebsiella pneumoniae clinical isolate KP-14-8 after 16 to 20 hrs by broth microdilution method; format: functional; summary of the method: as §1
# Staphylococcus aureus [39] = assay: Antibacterial activity against methicillin-resistant Staphylococcus aureus clinical isolate 0831010 after 16 to 20 hrs by broth microdilution method; format: functional; summary of the method: as §1
# Klebsiella pneumoniae [40] = assay: Antibacterial activity against drug-resistant carbapenemase producing Klebsiella pneumoniae clinical isolate KP-14-3 after 16 to 20 hrs by broth microdilution method; format: functional; summary of the method: as §1
smiles,measurement,setting,value
CCCCCCCC[N+](C)(C)CC(=O)Nc1ccc(C(=O)/C=C/c2ccc(Cl)cc2)cc1.[Cl-],MIC,Escherichia coli [1],16 µg/mL
same,MIC,Staphylococcus aureus [2],2 µg/mL
same,MIC,Escherichia coli [3],8 µg/mL
same,Activity,Escherichia coli [4],Active
same,MIC,Klebsiella pneumoniae [5],8 µg/mL
same,MIC,Escherichia coli [6],8 µg/mL
same,MIC,Klebsiella pneumoniae [7],8 µg/mL
same,Activity,Staphylococcus aureus [8],Active
same,MIC,Klebsiella pneumoniae [9],32 µg/mL
same,MIC,Escherichia coli [10],8 µg/mL
same,MIC,Klebsiella pneumoniae [11],8 µg/mL
same,MIC,Klebsiella pneumoniae [12],8 µg/mL
same,MIC,Staphylococcus aureus [13],0.5 µg/mL
same,MIC,Escherichia coli [14],16 µg/mL
same,MIC,Escherichia coli [15],4 µg/mL
same,MIC,Enterococcus faecalis,2 µg/mL
same,MIC,Escherichia coli [16],4 µg/mL
same,MIC,Klebsiella pneumoniae [17],8 µg/mL
same,MIC,Escherichia coli [18],4 µg/mL
same,MIC,Staphylococcus aureus [19],2 µg/mL
same,MIC,Escherichia coli [20],4 µg/mL
same,MIC,Staphylococcus aureus [21],1 µg/mL
same,MIC,Klebsiella pneumoniae [22],16 µg/mL
same,MIC,Klebsiella pneumoniae [23],16 µg/mL
same,Activity,Escherichia coli [24],Active
same,MIC,Escherichia coli [25],8 µg/mL
same,Activity,Staphylococcus aureus [26],Active
same,MIC,Klebsiella pneumoniae [27],16 µg/mL
same,MIC,Staphylococcus aureus [28],2 µg/mL
same,MIC,Klebsiella pneumoniae [29],8 µg/mL
same,MIC,Salmonella enterica,8 µg/mL
same,MIC,Escherichia coli [30],4 µg/mL
same,MIC,Staphylococcus aureus [31],1 µg/mL
same,MIC,Escherichia coli [32],8 µg/mL
same,MIC,Staphylococcus aureus [33],4 µg/mL
same,MIC,Escherichia coli [34],16 µg/mL
same,MIC,Staphylococcus aureus [35],0.5 µg/mL
same,MIC,Staphylococcus aureus [36],2 µg/mL
same,HC50 at 1 h,[37],> 500 µg/mL
same,MIC,Klebsiella pneumoniae [38],8 µg/mL
same,MIC,Staphylococcus aureus [39],1 µg/mL
same,MIC,Klebsiella pneumoniae [40],8 µg/mL
